Legend:
[1] = Stability in human plasma assessed as percentage intact peptide at 100 uM incubated for 24 hrs by LC-HRMS analysis; type: ADME, cell-free; conditions: read-out: Stability
Procedure, shortened: (§1)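 Peptides at 100 μM initial concentration in human plasma/PBS (1:2 v/v), incubated at 37 °C for up to 48 h (sampled at 10 min, 30 min, 1, 2, 6, 24, 48 h); intact peptide and fragments analysed by LC-HRMS. Values are means ± SEM from three independent experiments.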

[2] = Stability in human plasma assessed as percentage intact peptide at 100 uM incubated for 10 mins by LC-HRMS analysis; type: ADME, cell-free; conditions: read-out: Stability; procedure, shortened: as §1
[3] = Stability in human plasma assessed as half life at 100 uM by LC-HRMS analysis; type: ADME, cell-free; procedure, shortened: as §1
[4] = Stability in human plasma assessed as percentage intact peptide at 100 uM incubated for 48 hrs by LC-HRMS analysis; type: ADME, cell-free; conditions: read-out: Stability; procedure, shortened: as §1
[5] = Stability in human plasma assessed as percentage intact peptide at 100 uM incubated for 1 hr by LC-HRMS analysis; type: ADME, cell-free; conditions: read-out: Stability; procedure, shortened: as §1
[6] = Stability in human plasma assessed as percentage intact peptide at 100 uM incubated for 30 mins by LC-HRMS analysis; type: ADME, cell-free; conditions: read-out: Stability; procedure, shortened: as §1
[7] = Stability in human plasma assessed as percentage intact peptide at 100 uM incubated for 2 hrs by LC-HRMS analysis; type: ADME, cell-free; conditions: read-out: Stability; procedure, shortened: as §1
[8] = target: Neurotensin receptor type 1 (Homo sapiens, UniProt P30989); test: Displacement of [3H]UR-MK300 from human NSTR1 in HT-29 cells incubated for 2 hrs by liquid scintillation counter; type: cell-based
[9] = Stability in human plasma assessed as percentage intact peptide at 100 uM incubated for 6 hrs by LC-HRMS analysis; type: ADME, cell-free; conditions: read-out: Stability; procedure, shortened: as §1

Neurotensin receptor type 1, sequence (P30989 whole entry): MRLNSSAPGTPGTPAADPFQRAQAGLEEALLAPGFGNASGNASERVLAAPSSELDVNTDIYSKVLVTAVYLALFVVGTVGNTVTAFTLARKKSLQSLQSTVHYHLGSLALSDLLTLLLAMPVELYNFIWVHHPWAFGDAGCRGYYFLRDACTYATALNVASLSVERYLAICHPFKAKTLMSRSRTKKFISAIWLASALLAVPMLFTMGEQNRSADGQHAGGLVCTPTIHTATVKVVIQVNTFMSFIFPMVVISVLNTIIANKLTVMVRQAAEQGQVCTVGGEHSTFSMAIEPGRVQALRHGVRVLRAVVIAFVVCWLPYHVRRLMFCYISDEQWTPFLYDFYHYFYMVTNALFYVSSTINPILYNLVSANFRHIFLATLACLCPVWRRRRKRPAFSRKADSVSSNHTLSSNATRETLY

With CC[C@H](C)[C@H](NC(=O)[C@H](Cc1ccc(O)cc1)NC(=O)[C@@H]1CCCN1C(=O)[C@H](CCCNC(=N)N)NC(=O)[C@@H](N)CCCNC(=N)N)C(=O)N[C@@H](CC(C)C)C(=O)O the remaining at 24 h, 100 µM [1] was < 1%, the remaining at 10 min, 100 µM [2] was 23.1% and the half-life at 100 µM [3] was < 0.0833 h. For the same molecule, the remaining at 48 h, 100 µM [4] was < 1% and the remaining at 1 h, 100 µM [5] was < 1%.

In the case of CC[C@H](C)[C@@H](C(=O)N[C@@H](CC(C)C)C(=O)O)N(C)C(=O)[C@H](Cc1ccc(O)cc1)NC(=O)[C@@H]1CCCN1C(=O)[C@H](CCCNC(=N)N)NC(=O)[C@@H](N)CCCNC(=N)N, the remaining at 0.5 h, 100 µM [6] is reported as < 1%, the remaining at 2 h, 100 µM [7] is reported as < 1% and the remaining at 10 min, 100 µM [2] is reported as 2.6%. The remaining at 1 h, 100 µM [5] was < 1%.

In the case of CC[C@H](C)[C@H](NC(=O)[C@H](Cc1ccc(O)cc1)N(C)C(=O)[C@@H]1CCCN1C(=O)[C@H](CCCNC(=N)N)NC(=O)[C@@H](N)CCCNC(=N)N)C(=O)N[C@@H](CC(C)C)C(=O)O, the remaining at 0.5 h, 100 µM [6] is reported as < 1%, the remaining at 2 h, 100 µM [7] is reported as < 1% and the remaining at 10 min, 100 µM [2] is reported as 22.9%. For the same molecule, the remaining at 1 h, 100 µM [5] was < 1%.

With CC(C)C[C@H](NC(=O)[C@@H](NC(=O)[C@H](Cc1ccc(O)cc1)NC(=O)[C@@H]1CCCN1C(=O)[C@H](CCCNC(=N)N)NC(=O)[C@@H](N)CCCNC(=N)N)C(C)(C)C)C(=O)O.O=C(O)C(F)(F)F.O=C(O)C(F)(F)F.O=C(O)C(F)(F)F the remaining at 24 h, 100 µM [1] was < 1%, the remaining at 10 min, 100 µM [2] was 10.8% and the half-life at 100 µM [3] was < 0.0833 h. For the same molecule, the remaining at 48 h, 100 µM [4] was < 1% and the remaining at 1 h, 100 µM [5] was < 1%.

In the case of CC[C@H](C)[C@H](NC(=O)[C@H](Cc1ccc(O)cc1)NC(=O)[C@@H]1CCCN1C(=O)[C@H](CCCNC(=N)N)NC(=O)[C@@H](N)CCCNC(=N)N)C(=O)N(C)[C@@H](CC(C)C)C(=O)O, the remaining at 0.5 h, 100 µM [6] is reported as < 1%, the remaining at 2 h, 100 µM [7] is reported as < 1% and the remaining at 10 min, 100 µM [2] is reported as 39.9%. The remaining at 1 h, 100 µM [5] was < 1%.

With CC[C@H](C)[C@H](NC(=O)[C@H](Cc1ccc(O)cc1)NC(=O)[C@@H]1CCCN1C(=O)[C@H](CCCNC(=N)N)N(C)C(=O)[C@@H](N)CCCNC(=N)N)C(=O)N[C@@H](CC(C)C)C(=O)O the remaining at 0.5 h, 100 µM [6] was 93.6%, the remaining at 2 h, 100 µM [7] was 66.4% and the remaining at 10 min, 100 µM [2] was > 99%. The remaining at 1 h, 100 µM [5] was 83.7%.

With CC(C)C[C@H](NC(=O)[C@@H](NC(=O)[C@H](Cc1ccc(O)cc1)NC(=O)[C@@H]1CCCN1C(=O)[C@H](CCCNC(=N)N)N(C)C(=O)[C@@H](N)CCCNC(=N)N)C(C)(C)C)C(=O)O.O=C(O)C(F)(F)F.O=C(O)C(F)(F)F.O=C(O)C(F)(F)F the remaining at 24 h, 100 µM [1] was > 99%, the Ki [8] was 1.6 nM and the half-life at 100 µM [3] was > 48 h. The remaining at 48 h, 100 µM [4] was > 99%, the remaining at 6 h, 100 µM [9] was > 99% and the remaining at 1 h, 100 µM [5] was > 99%.

For CCC(=O)N[C@@H](CCCNC(=N)N)C(=O)N[C@@H](CCCNC(=N)N)C(=O)N1CCC[C@H]1C(=O)N[C@@H](Cc1ccc(O)cc1)C(=O)N[C@H](C(=O)N[C@@H](CC(C)C)C(=O)O)[C@@H](C)CC.O=C(O)C(F)(F)F.O=C(O)C(F)(F)F, the remaining at 0.5 h, 100 µM [6] was 84%, the remaining at 10 min, 100 µM [2] was > 99% and the half-life at 100 µM [3] was 1 to 2 h. The remaining at 1 h, 100 µM [5] was 71.8%.

In the case of CCC(=O)N[C@@H](CCCNC(=N)N)C(=O)N[C@@H](CCCNC(=N)N)C(=O)N1CCC[C@H]1C(=O)N[C@@H](Cc1ccc(O)cc1)C(=O)N[C@H](C(=O)N[C@@H](CC(C)C)C(=O)O)C(C)(C)C, the remaining at 24 h, 100 µM [1] is reported as > 99%, the Ki [8] is reported as 18 nM and the remaining at 48 h, 100 µM [4] is reported as 92.5%. For the same molecule, the remaining at 6 h, 100 µM [9] was > 99% and the remaining at 1 h, 100 µM [5] was > 99%.

For CN[C@@H](CCCNC(=N)N)C(=O)N[C@@H](CCCNC(=N)N)C(=O)N1CCC[C@H]1C(=O)N[C@@H](Cc1ccc(O)cc1)C(=O)N[C@H](C(=O)N[C@@H](CC(C)C)C(=O)O)C(C)(C)C.O=C(O)C(F)(F)F.O=C(O)C(F)(F)F.O=C(O)C(F)(F)F, the remaining at 24 h, 100 µM [1] was 98.3%, the Ki [8] was 0.88 nM and the half-life at 100 µM [3] was > 48 h. The remaining at 48 h, 100 µM [4] was 86.8%, the remaining at 6 h, 100 µM [9] was > 99% and the remaining at 1 h, 100 µM [5] was > 99%.

A Ki [8] of 0.223 nM, a remaining at 0.5 h, 100 µM [6] of 88.2% and a remaining at 2 h, 100 µM [7] of 70.8% were found for CC[C@H](C)[C@H](NC(=O)[C@H](Cc1ccc(O)cc1)NC(=O)[C@@H]1CCCN1C(=O)[C@H](CCCNC(=N)N)NC(=O)[C@H](CCCNC(=N)N)NC)C(=O)N[C@@H](CC(C)C)C(=O)O.O=C(O)C(F)(F)F.O=C(O)C(F)(F)F.O=C(O)C(F)(F)F in this work. For the same molecule, the remaining at 10 min, 100 µM [2] was 92.1%, the half-life at 100 µM [3] was < 5 h and the remaining at 1 h, 100 µM [5] was 79.7%.
